ChEMBL document CHEMBL1137710, “Synthesis and in vitro antitumor activity of new quinoxaline derivatives” (2009)

Columns and labels:
Type in all cases: functional
NCI-H460 [1] = experiment: Growth inhibition of human NCI-H460 cells after 48 hrs by sulforhodamine B assay; details: NCI-H460, 48 h
How it was run: (§1)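 NCI 60-human-tumor-cell-line panel, with compounds tested over a 5-log dose range. Values are taken from dose-response curves as log10 molar concentrations: GI50 is 50% net growth inhibition, TGI is total growth inhibition, and LC50 is 50% net cell death.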

LOX IMVI = experiment: Growth inhibition of human LOXIMVI cells after 48 hrs by sulforhodamine B assay; how it was run: as §1
HCT-15 = experiment: Growth inhibition of human HCT15 cells after 48 hrs by sulforhodamine B assay; details: HCT-15, 48 h; how it was run: as §1
IGROV-1 = experiment: Growth inhibition of human IGROV1 cells after 48 hrs by sulforhodamine B assay; details: IGROV-1, 48 h; how it was run: as §1
A498 = experiment: Growth inhibition of human A498 cells after 48 hrs by sulforhodamine B assay; details: A498, 48 h; how it was run: as §1
PC-3 = experiment: Growth inhibition of human PC3 cells after 48 hrs by sulforhodamine B assay; details: PC-3, 48 h; how it was run: as §1
MCF7 [2] = experiment: Anticancer activity against human MCF7 cells assessed as cell growth at 100 uM after 48 hrs by sulforhodamine B assay; details: MCF7, 48 h, read-out: Activity
ACHN = experiment: Growth inhibition of human ACHN cells after 48 hrs by sulforhodamine B assay
KM12 = experiment: Growth inhibition of human KM12 cells after 48 hrs by sulforhodamine B assay; details: KM12, 48 h; how it was run: as §1
SK-MEL-28 = experiment: Growth inhibition of human SK-MEL-28 cells after 48 hrs by sulforhodamine B assay; details: SK-MEL-28, 48 h; how it was run: as §1
NCI-H460 [3] = experiment: Anticancer activity against human NCI-H460 cells assessed as cell growth at 100 uM after 48 hrs by sulforhodamine B assay; details: NCI-H460, 48 h, read-out: Activity
MOLT-4 = experiment: Growth inhibition of human MOLT4 cells after 48 hrs by sulforhodamine B assay; details: MOLT-4, 48 h; how it was run: as §1
SN12C = experiment: Growth inhibition of human SN12C cells after 48 hrs by sulforhodamine B assay
How it was run: (§2)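 Run in the NCI 60-human-tumour-cell-line panel, tested over a 5-log dose range. Dose–response curves gave three values per cell line, each as a log10 molar concentration: GI50 (50% inhibition of net cell growth), TGI (total inhibition of net growth) and LC50 (50% net cell death). The mean graph midpoint is the arithmetic mean over all lines, with insensitive lines entered at the highest concentration tested.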

SF-268 [4] = experiment: Anticancer activity against human SF268 cells assessed as cell growth at 100 uM after 48 hrs by sulforhodamine B assay; details: SF-268, 48 h, read-out: Activity
UACC-62 = experiment: Growth inhibition of human UACC62 cells after 48 hrs by sulforhodamine B assay; details: UACC-62, 48 h; how it was run: as §2
SR = experiment: Growth inhibition of human SR cells after 48 hrs by sulforhodamine B assay; how it was run: as §2
SK-MEL-5 = experiment: Growth inhibition of human SK-MEL-5 cells after 48 hrs by sulforhodamine B assay; details: SK-MEL-5, 48 h; how it was run: as §1
RXF 393 = experiment: Growth inhibition of human RXF393 cells after 48 hrs by sulforhodamine B assay; details: RXF 393, 48 h; how it was run: as §1
SF-539 = experiment: Growth inhibition of human SF539 cells after 48 hrs by sulforhodamine B assay; details: SF-539, 48 h; how it was run: as §1
[5] = Growth inhibition of human Hs 578T cells after 48 hrs by sulforhodamine B assay; how it was run: as §1
DU-145 = experiment: Growth inhibition of human DU145 cells after 48 hrs by sulforhodamine B assay; details: DU-145, 48 h; how it was run: as §1
BT-549 = experiment: Growth inhibition of human BT549 cells after 48 hrs by sulforhodamine B assay; details: BT-549, 48 h; how it was run: as §1
CCRF-CEM = experiment: Growth inhibition of human CCRF-CEM cells after 48 hrs by sulforhodamine B assay; how it was run: as §1
SK-MEL-2 = experiment: Growth inhibition of human SK-MEL-2 cells after 48 hrs by sulforhodamine B assay; details: SK-MEL-2, 48 h; how it was run: as §1
SF-268 [6] = experiment: Growth inhibition of human SF268 cells after 48 hrs by sulforhodamine B assay; details: SF-268, 48 h; how it was run: as §1
Malme-3M = experiment: Growth inhibition of human MALME-3M cells after 48 hrs by sulforhodamine B assay; how it was run: as §1
EKVX = experiment: Growth inhibition of human EKVX cells after 48 hrs by sulforhodamine B assay; how it was run: as §1
MCF7 [7] = experiment: Growth inhibition of human MCF7 cells after 48 hrs by sulforhodamine B assay; details: MCF7, 48 h; how it was run: as §1
HOP-92 = experiment: Growth inhibition of human HOP92 cells after 48 hrs by sulforhodamine B assay; details: HOP-92, 48 h; how it was run: as §1
[8] = read-out: pLC50 (the source's name) (converted)

Work on COc1cc(CNc2nc3cc(N)cc(N)c3nc2-c2ccccc2)cc(OC)c1 yielded a GI50 (NCI-H460 [1]) of 10.5 µM, an LC50 (50% net cell kill) (NCI-H460 [1]) greater than 100 µM and a TGI (NCI-H460 [1]; read-out: pTGI (converted)) greater than 100 µM. For the same compound, the GI50 (LOX IMVI) was 4.47 µM, the LC50 (LOX IMVI) was greater than 100 µM and the TGI (LOX IMVI; read-out: pTGI (converted)) was 81.3 µM. The GI50 (HCT-15) was 19.5 µM, the GI50 (IGROV-1) was 8.71 µM and the CC50 (IGROV-1; [8]) was greater than 100 µM. For the same compound, the TGI (IGROV-1; read-out: pTGI (converted)) was 56.2 µM, the GI50 (A498) was 91.2 µM and the CC50 (A498; [8]) was greater than 100 µM. It also gave a TGI (A498; read-out: pTGI (converted)) greater than 100 µM, a GI50 (PC-3) of 3.02 µM and a CC50 (PC-3; [8]) greater than 100 µM. The TGI (PC-3; read-out: pTGI (converted)) was 14.5 µM, the growth at 100 µM (MCF7 [2]) was -72% and the GI50 (ACHN) was 9.33 µM. For the same compound, the CC50 (ACHN; [8]) was greater than 100 µM, the TGI (ACHN; read-out: pTGI (converted)) was 47.9 µM and the GI50 (KM12) was 4.27 µM. For the same compound, the LC50 (50% net cell kill) (KM12) was greater than 100 µM, the TGI (KM12; read-out: pTGI (converted)) was 74.1 µM and the GI50 (SK-MEL-28) was 1.78 µM. It also gave a CC50 (SK-MEL-28; [8]) greater than 100 µM, a TGI (SK-MEL-28; read-out: pTGI (converted)) of 8.71 µM and a growth at 100 µM (NCI-H460 [3]) of -1%. It also gave a GI50 (MOLT-4) of 3.02 µM, an LC50 (MOLT-4) greater than 100 µM and a TGI (MOLT-4; read-out: pTGI (converted)) greater than 100 µM. The GI50 (SN12C) was 11.5 µM, the CC50 (SN12C; [8]) was greater than 100 µM and the TGI (SN12C; read-out: pTGI (converted)) was greater than 100 µM. For the same compound, the growth at 100 µM (SF-268 [4]) was -28%, the GI50 (UACC-62) was 5.37 µM and the CC50 (UACC-62; [8]) was greater than 100 µM. It also gave a TGI (UACC-62; read-out: pTGI (converted)) of 30.9 µM, a GI50 (SR) of 3.8 µM and an LC50 (concentration giving 50% net cell death) (SR) greater than 100 µM. The TGI (SR; read-out: pTGI (converted)) was greater than 100 µM, the GI50 (SK-MEL-5) was 12.9 µM and the CC50 (SK-MEL-5; [8]) was greater than 100 µM. For the same compound, the TGI (SK-MEL-5; read-out: pTGI (converted)) was 41.7 µM, the GI50 (RXF 393) was 6.03 µM and the CC50 (RXF 393; [8]) was greater than 100 µM. For the same compound, the TGI (RXF 393; read-out: pTGI (converted)) was 58.9 µM, the GI50 (SF-539) was 5.25 µM and the LC50 (SF-539) was 77.6 µM. For the same compound, the TGI (SF-539; read-out: pTGI (converted)) was 21.4 µM, the GI50 [5] was 8.51 µM and the CC50 [5, 8] was greater than 100 µM. The TGI ([5]; read-out: pTGI (converted)) was greater than 100 µM, the GI50 (DU-145) was 29.5 µM and the CC50 (DU-145; [8]) was greater than 100 µM. For the same compound, the TGI (DU-145; read-out: pTGI (converted)) was greater than 100 µM, the GI50 (BT-549) was 9.77 µM and the CC50 (BT-549; [8]) was greater than 100 µM. The TGI (BT-549; read-out: pTGI (converted)) was greater than 100 µM, the GI50 (CCRF-CEM) was 1.74 µM and the LC50 (CCRF-CEM) was greater than 100 µM. It also gave a TGI (CCRF-CEM; read-out: pTGI (converted)) of 5.62 µM, a GI50 (SK-MEL-2) of 7.76 µM and a CC50 (SK-MEL-2; [8]) greater than 100 µM. The TGI (SK-MEL-2; read-out: pTGI (converted)) was 40.7 µM, the GI50 (SF-268 [6]) was 5.37 µM and the LC50 (SF-268 [6]) was greater than 100 µM. It also gave a TGI (SF-268 [6]; read-out: pTGI (converted)) greater than 100 µM, a GI50 (Malme-3M) of 4.9 µM and a CC50 (Malme-3M; [8]) greater than 100 µM. It also gave a TGI (Malme-3M; read-out: pTGI (converted)) of 33.9 µM, a GI50 (EKVX) of 2.82 µM and an LC50 (50% net cell kill) (EKVX) greater than 100 µM. For the same compound, the TGI (EKVX; read-out: pTGI (converted)) was 8.91 µM, the GI50 (MCF7 [7]) was 8.32 µM and the CC50 (MCF7 [7]; [8]) was greater than 100 µM. For the same compound, the TGI (MCF7 [7]; read-out: pTGI (converted)) was greater than 100 µM, the GI50 (HOP-92) was 1.15 µM and the LC50 (50% net cell death) (HOP-92) was 9.55 µM. For the same compound, the TGI (HOP-92; read-out: pTGI (converted)) was 3.31 µM.
